Experimental data from ChEMBL document CHEMBL1155882, “Selective nucleoside triphosphate diphosphohydrolase-2 (NTPDase2) inhibitors: nucleotide mimetics derived from uridine-5'-carboxamide” (J Med Chem, 2008).

What was measured:
[1] = molecular target: P2Y purinoceptor 6 (Rattus norvegicus) (UniProt Q63371); test: Antagonist activity at rat P2Y6 receptor expressed in human 1321N1 cells assessed as inhibition of UDP-induced intracellular calcium mobilization at 100 uM by NOVOstar plate reader; format: functional, cell-based
Chain of P2Y purinoceptor 6 (Rattus norvegicus) (Q63371 whole entry): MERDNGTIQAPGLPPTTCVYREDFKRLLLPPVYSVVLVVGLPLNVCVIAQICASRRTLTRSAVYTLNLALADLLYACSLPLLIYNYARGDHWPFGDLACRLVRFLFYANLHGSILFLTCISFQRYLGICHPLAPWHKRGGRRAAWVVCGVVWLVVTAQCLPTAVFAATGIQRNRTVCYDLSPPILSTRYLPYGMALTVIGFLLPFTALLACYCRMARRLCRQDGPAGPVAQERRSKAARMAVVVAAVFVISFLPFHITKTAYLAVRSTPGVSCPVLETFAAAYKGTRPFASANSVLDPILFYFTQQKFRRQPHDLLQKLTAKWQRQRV
Method in brief: (§1)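 Human 1321N1 astrocytoma cells express human P2Y2 or P2Y4, or rat P2Y6. Cells are loaded with Fura-2 AM and preincubated with compound at 100 μM. Inhibition of agonist-induced intracellular calcium release is read as Fura-2 fluorescence. The agonist is UTP for P2Y2 and P2Y4, and UDP for P2Y6.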

P2Y purinoceptor 4 [2] = molecular target: T1, P2Y purinoceptor 4 (Homo sapiens, UniProt P51582); test: Antagonist activity at human P2Y4 receptor expressed in human 1321N1 cells assessed as inhibition of UTP-induced receptor activation at 100 uM relative to UTP; format: functional, cell-based; design: scale not given: the % may be the effect or the level left; method in brief: as §1
T1 sequence (P51582 whole entry): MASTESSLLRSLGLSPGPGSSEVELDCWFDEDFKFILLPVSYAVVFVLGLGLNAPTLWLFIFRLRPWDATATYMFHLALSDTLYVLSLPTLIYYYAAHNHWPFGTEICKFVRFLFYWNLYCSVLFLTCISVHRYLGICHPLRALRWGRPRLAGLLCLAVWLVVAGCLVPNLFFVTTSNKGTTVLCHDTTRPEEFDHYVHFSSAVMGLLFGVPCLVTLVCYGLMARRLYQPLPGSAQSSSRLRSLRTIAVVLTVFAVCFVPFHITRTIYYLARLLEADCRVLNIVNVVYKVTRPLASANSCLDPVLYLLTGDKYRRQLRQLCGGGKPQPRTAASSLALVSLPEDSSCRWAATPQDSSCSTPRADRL

[3] = molecular target: T2, Ectonucleoside triphosphate diphosphohydrolase 2 (Homo sapiens, UniProt Q9Y5L3); test: Inhibition of human NTPDase 2 expressed in HEK293 cells assessed as residual activity by capillary electrophoresis; format: cell-based
T2 sequence (Q9Y5L3 whole entry): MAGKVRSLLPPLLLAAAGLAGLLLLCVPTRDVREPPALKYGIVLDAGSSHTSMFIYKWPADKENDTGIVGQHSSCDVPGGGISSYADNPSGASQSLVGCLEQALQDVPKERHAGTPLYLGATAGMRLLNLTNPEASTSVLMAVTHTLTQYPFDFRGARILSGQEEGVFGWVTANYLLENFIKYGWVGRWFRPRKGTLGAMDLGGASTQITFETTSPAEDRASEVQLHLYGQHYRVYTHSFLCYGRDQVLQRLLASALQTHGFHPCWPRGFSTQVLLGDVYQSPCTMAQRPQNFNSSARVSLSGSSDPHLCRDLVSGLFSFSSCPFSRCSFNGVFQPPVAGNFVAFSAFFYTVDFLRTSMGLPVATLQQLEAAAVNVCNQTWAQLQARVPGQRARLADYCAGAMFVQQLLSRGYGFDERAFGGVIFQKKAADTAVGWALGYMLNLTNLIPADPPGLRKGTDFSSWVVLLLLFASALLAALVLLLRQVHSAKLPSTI
Method in brief: (§2)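 NTPDase2 membranes come from stably transfected HEK 293 cells; NTPDase3 and NTPDase8 are transiently expressed in COS-7 cells as crude protein extracts. Buffer is 140 mM NaCl, 5 mM KCl, 1 mM MgCl2, 2 mM CaCl2, 10 mM HEPES pH 7.4, with 400 μM ATP, 37 °C, 10 min, stopped at 99 °C. Products are read by capillary electrophoresis (UV 210 nm, UMP internal standard).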

P2Y purinoceptor 2 [4] = molecular target: T3, P2Y purinoceptor 2 (Homo sapiens, UniProt P41231); test: Antagonist activity at human P2Y2 receptor expressed in human 1321N1 cells assessed as inhibition of UTP and ATP-induced receptor activation at 100 uM relative to UTP; format: functional, cell-based; design: scale not given: the % may be the effect or the level left; method in brief: as §1
T3 sequence (P41231 whole entry): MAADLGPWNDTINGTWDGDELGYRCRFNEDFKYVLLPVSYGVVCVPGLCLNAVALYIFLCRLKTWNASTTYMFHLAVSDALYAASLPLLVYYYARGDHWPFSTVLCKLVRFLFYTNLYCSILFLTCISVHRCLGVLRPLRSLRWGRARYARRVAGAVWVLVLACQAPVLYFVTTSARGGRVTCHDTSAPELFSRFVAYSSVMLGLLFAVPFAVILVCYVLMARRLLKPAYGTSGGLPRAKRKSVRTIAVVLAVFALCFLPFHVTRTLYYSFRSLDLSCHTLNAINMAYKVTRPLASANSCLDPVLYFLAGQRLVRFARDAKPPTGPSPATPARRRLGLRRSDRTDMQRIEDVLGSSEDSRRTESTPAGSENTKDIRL

[5] = molecular target: T4, Ectonucleoside triphosphate diphosphohydrolase 8 (Homo sapiens) (UniProt Q5MY95); test: Inhibition of human NTPDase 8 expressed in COS7 cells at 1mM; format: cell-based; settings: COS-7
T4 sequence (whole entry): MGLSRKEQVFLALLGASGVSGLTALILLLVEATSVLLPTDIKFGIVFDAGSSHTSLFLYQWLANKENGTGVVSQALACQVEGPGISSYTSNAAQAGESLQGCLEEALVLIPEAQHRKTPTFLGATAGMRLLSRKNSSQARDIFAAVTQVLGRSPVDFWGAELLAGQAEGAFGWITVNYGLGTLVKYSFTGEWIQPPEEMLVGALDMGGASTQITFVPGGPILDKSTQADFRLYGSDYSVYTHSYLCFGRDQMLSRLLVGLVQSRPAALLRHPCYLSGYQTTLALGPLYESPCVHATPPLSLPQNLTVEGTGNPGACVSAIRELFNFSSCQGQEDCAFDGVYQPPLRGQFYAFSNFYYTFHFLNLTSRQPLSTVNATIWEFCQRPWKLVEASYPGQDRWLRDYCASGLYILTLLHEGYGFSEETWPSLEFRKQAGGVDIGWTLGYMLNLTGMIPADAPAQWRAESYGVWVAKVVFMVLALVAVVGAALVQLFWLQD
Method in brief: (§3)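 Transiently transfected COS-7 cell protein extract expressing human enzyme. 1 mM test compound with 400 μM ATP in HEPES 10 mM pH 7.4 buffer (NaCl, KCl, 1 mM MgCl2, 2 mM CaCl2), 37 °C for 10 min. Stopped at 99 °C for 5 min. Products measured by capillary electrophoresis, UV 210 nm, with UMP internal standard. Triplicates in two experiments; empty-pcDNA3 membrane control.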

P2Y purinoceptor 4 [6] = molecular target: T1, P2Y purinoceptor 4; test: Antagonist activity at human P2Y4 receptor expressed in human 1321N1 cells assessed as inhibition of UTP-induced intracellular calcium mobilization at 100 uM by FLUOstar plate reader; format: functional, cell-based; method in brief: as §1
[7] = molecular target: P2Y purinoceptor 6 (Rattus norvegicus) (UniProt Q63371); test: Antagonist activity at rat P2Y6 receptor expressed in human 1321N1 cells assessed as inhibition of UDP-induced receptor activation at 100 uM relative to UDP; format: functional, cell-based; design: scale not given: the % may be the effect or the level left; method in brief: as §1
[8] = molecular target: T5, Ectonucleoside triphosphate diphosphohydrolase 3 (Homo sapiens) (UniProt O75355); test: Inhibition of human NTPDase 3 expressed in COS7 cells at 1mM; format: cell-based; settings: COS-7; method in brief: as §2
T5 sequence (whole entry): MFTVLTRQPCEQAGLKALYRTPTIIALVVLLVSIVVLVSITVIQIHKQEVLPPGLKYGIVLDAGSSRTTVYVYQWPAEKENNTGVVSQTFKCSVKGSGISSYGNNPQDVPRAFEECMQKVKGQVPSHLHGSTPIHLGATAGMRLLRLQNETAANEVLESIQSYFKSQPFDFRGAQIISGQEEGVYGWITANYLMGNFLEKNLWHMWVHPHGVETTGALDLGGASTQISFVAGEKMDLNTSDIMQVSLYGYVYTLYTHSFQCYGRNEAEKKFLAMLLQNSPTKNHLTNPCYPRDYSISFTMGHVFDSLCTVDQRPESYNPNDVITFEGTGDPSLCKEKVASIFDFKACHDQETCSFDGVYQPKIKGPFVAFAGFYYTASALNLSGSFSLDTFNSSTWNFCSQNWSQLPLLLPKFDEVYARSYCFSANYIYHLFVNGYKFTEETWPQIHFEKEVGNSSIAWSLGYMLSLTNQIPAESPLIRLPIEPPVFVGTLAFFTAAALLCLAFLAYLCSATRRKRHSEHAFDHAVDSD

[9] = Stability in simulated artificial gastric juice after 24 hrs by LC-MS analysis; format: physicochemical; settings: simulated gi fluid
[10] = molecular target: T6, Ectonucleoside triphosphate diphosphohydrolase 1 (Homo sapiens) (UniProt P49961); test: Inhibition of human NTPDase 1 expressed in COS7 cells at 1mM; format: cell-based; settings: COS-7; method in brief: as §3
T6 sequence (whole entry): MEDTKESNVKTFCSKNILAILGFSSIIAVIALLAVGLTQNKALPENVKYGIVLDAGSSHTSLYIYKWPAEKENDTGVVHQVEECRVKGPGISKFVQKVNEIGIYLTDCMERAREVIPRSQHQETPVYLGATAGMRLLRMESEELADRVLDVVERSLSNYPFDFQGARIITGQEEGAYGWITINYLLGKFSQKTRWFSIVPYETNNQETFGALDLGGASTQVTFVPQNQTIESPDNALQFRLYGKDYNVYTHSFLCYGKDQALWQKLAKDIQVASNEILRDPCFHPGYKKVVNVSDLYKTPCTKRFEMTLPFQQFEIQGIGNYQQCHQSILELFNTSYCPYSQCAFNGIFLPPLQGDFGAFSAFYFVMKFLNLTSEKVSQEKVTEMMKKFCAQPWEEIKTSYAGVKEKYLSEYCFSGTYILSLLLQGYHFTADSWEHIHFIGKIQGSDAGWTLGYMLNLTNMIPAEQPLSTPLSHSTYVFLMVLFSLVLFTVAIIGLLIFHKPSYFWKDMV

[11] = Chemical stability in 0.001 N aqueous sodium hydroxide at pH 11 by LC-MS analysis; format: physicochemical; settings: buffer
Method in brief: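 Compound from a 2 mM aqueous stock (20 mM NH4OAc) is diluted 10 μL into 990 μL of 0.001 N NaOH (pH 11). It is incubated 2 or 24 h at 37 °C and analysed by C18 LC–ESI-MS, with detection limit about 0.1 μg/mL.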

[12] = Metabolic stability in rat liver microsomes after 24 hrs by LC-MS analysis; format: ADME, Microsome; settings: read-out: Stability
P2Y purinoceptor 2 [13] = molecular target: T3, P2Y purinoceptor 2; test: Antagonist activity at human P2Y2 receptor expressed in human 1321N1 cells assessed as inhibition of UTP-induced intracellular calcium mobilization at 100 uM by FLUOstar plate reader; format: functional, cell-based; method in brief: as §1
[14] = molecular target: T7, Ectonucleoside triphosphate diphosphohydrolase 8 (Homo sapiens, UniProt Q5MY95); test: Inhibition of human NTPDase 8 expressed in COS7 cells; format: cell-based, COS-7; method in brief: as §2
T7 sequence (Q5MY95 whole entry): T4 sequence (whole entry)

[15] = Inhibition of rat NTPDase 3
[16] = molecular target: T8, Ectonucleoside triphosphate diphosphohydrolase 2 (Homo sapiens) (UniProt Q9Y5L3); test: Inhibition of human NTPDase 2 expressed in HEK293 cells at 1mM; format: cell-based
T8 sequence (whole entry): T2 sequence (Q9Y5L3 whole entry)
Method in brief: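 Membranes from HEK 293 cells stably expressing human NTPDase2 (geneticin selection), prepared by differential and sucrose-gradient centrifugation. 1 mM test compound with 400 μM ATP in 10 mM HEPES pH 7.4 saline (1 mM MgCl2, 2 mM CaCl2), 37 °C for 10 min. Heat-stopped at 99 °C. Nucleotides separated by capillary electrophoresis, UV 210 nm, UMP internal standard. Triplicates, two experiments.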

In the case of `CCOP(=O)(CNC(=O)CNC(=O)[C@H]1O[C@@H](n2ccc(=O)[nH]c2=O)[C@H](O)[C@@H]1O)OCC`, the inhibition [1] is reported as 17%, the Activity (P2Y purinoceptor 4 [2]) is reported as 46% and the IC50 [3] is reported as 374 µM. The Activity (P2Y purinoceptor 2 [4]) was 58%, the inhibition [5] was 0% and the inhibition (P2Y purinoceptor 4 [6]) was 38%. For the same compound, the Activity [7] was 12% and the inhibition [8] was 0%.
For `CCOP(=O)(Cc1ccc(NC(=O)CNC(=O)[C@H]2O[C@@H](n3ccc(=O)[nH]c3=O)[C@H](O)[C@@H]2O)cc1)OCC`, the inhibition [1] was -10%, the Activity (P2Y purinoceptor 4 [2]) was -42% and the Stability [9] was “Stable”. It also gave an IC50 [3] of 42 µM, an Activity (P2Y purinoceptor 2 [4]) of -21% and an inhibition [10] of 50%. The Stability [11] was “Stable”, the remaining at 24 h [12] was over 95% and the inhibition [5] was 0%. For the same compound, the inhibition (P2Y purinoceptor 4 [6]) was 4%, the inhibition (P2Y purinoceptor 2 [13]) was 22% and the Activity [7] was -7%. The inhibition [8] was 0%.
Compound `CCOP(=O)(Cc1ccc(NC(=O)CCCNC(=O)[C@H]2O[C@@H](n3cnc4c(N)ncnc43)[C@H](O)[C@@H]2O)cc1)OCC` has an inhibition (P2Y purinoceptor 2 [13]) of 37%, a Ki [14] of 255 µM and an inhibition [8] of 0%.
`CCN(CC)c1ncnc2c1ncn2[C@@H]1O[C@H](COP(=O)(O)OP(=O)(O)C(Br)(Br)P(=O)(O)O)[C@@H](O)[C@H]1O` gave a Ki [15] of 112 µM and a Ki [14] of over 100 µM.
In the case of `CCOP(=O)(CNC(=O)CCNC(=O)[C@H]1O[C@@H](n2ccc(=O)[nH]c2=O)[C@H](O)[C@@H]1O)OCC`, the inhibition [1] is reported as -3%, the Activity (P2Y purinoceptor 4 [2]) is reported as 11% and the Activity (P2Y purinoceptor 2 [4]) is reported as 13%. The inhibition [10] was 0%, the inhibition [5] was 0% and the inhibition (P2Y purinoceptor 4 [6]) was 6%. For the same compound, the inhibition (P2Y purinoceptor 2 [13]) was 43%, the Activity [7] was -16% and the inhibition [8] was 0%.
Compound `CCOP(=O)(Cc1ccc(NC(=O)CNC(=O)[C@H]2O[C@@H](n3cnc4c(N)ncnc43)[C@H](O)[C@@H]2O)cc1)OCC` has an inhibition [1] of 6%, an inhibition [10] of 0% and an inhibition [5] of 0%. It also gave an inhibition (P2Y purinoceptor 4 [6]) of 7%, an inhibition [16] of 0% and an inhibition [8] of 0%.
`CCOP(=O)(Cc1ccc(NC(=O)CCNC(=O)[C@H]2O[C@@H](n3cnc4c(N)ncnc43)[C@H](O)[C@@H]2O)cc1)OCC` showed an inhibition [1] of 15%, an Activity (P2Y purinoceptor 4 [2]) of 11% and an Activity (P2Y purinoceptor 2 [4]) of 16%. It also gave an inhibition [5] of 0%, an inhibition (P2Y purinoceptor 2 [13]) of 46% and an Activity [7] of -7%. For the same compound, the inhibition [8] was 0%.
